Screening results (PubChem BioAssay)
RORA act – activators of orphan receptor RORA, primary screen, cell-based, luminescence. hit rate 1.5% among 65,000. activation, % at 10 µM. Nuclear receptor ROR-alpha (Homo sapiens), P35398. CHO-K1 Gal4-RORA LBD luciferase reporter; percent increase over mock-subtracted basal signal. AID 560, 2006;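 active = activation above the mean of all tested compounds plus 3 SD, cut at about 49% in these data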;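 also: 0% = DMSO-treated RORA cells and 100% = added signal equal to DMSO minus mock-transfected cells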
PTK2B oligo ant – antagonists of Pyk2 self-association, primary screen, Q293 cells, FERM NanoBiT luminescence, HTS. Protein-tyrosine kinase 2-beta (Homo sapiens), Q14289. stronger effect = lower value. AID 1347419, 2020. hit rate 0.83% among 99,000. z-score (the deposit names both 25 µM and 10 µM);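 active = Z-score of -3 or lower, scaled per plate to the spread of control and sample wells; inactive = z-score above -3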;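 also: negative z-score means lost luminescence so less FERM oligomerization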
Target sequence (Q14289 whole entry, looked up): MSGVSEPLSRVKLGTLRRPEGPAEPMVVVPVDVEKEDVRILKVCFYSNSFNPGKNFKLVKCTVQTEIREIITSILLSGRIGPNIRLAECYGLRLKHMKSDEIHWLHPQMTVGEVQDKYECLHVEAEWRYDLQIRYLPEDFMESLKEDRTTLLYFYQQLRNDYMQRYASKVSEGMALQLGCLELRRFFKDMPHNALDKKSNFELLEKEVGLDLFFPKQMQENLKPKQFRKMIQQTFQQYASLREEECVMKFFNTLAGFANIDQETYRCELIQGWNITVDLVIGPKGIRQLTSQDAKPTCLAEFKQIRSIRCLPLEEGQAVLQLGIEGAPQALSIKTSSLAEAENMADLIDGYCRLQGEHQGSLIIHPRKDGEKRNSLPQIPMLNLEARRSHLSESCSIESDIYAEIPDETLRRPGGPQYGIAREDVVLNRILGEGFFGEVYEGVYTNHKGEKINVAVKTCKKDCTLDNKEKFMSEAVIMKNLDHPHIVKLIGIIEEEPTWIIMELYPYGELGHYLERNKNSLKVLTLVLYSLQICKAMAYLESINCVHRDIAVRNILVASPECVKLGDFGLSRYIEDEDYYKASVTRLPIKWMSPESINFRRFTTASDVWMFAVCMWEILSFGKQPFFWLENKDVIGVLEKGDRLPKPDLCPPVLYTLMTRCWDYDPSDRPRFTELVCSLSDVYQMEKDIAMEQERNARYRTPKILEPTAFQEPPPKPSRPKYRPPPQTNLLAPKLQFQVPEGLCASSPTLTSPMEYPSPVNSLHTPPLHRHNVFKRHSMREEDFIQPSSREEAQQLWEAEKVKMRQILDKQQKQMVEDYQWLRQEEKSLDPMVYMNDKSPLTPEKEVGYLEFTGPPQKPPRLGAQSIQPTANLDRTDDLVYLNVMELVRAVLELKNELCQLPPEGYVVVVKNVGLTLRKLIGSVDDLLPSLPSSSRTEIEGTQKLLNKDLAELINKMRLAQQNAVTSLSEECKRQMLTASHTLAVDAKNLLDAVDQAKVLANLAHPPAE
ERa SRC1 pot – enhancers of ERα–SRC-1 coactivator binding, primary screen, biochemical, TR-FRET, ERα LBD, low estradiol; TR-FRET ERalpha-LBD/SRC-Cy5 coactivator binding, 2 h; 100 = basal binding, no effect; AID 639, 2007; hit rate 1.3% among 86,000; coactivator binding (% of control), % at 25.6 µM; Estrogen receptor (Homo sapiens), P03372; in the data active = activity above about 200%;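 also: binding measured in presence of low estradiol as agonist stimulus; 0% = peptide alone without receptor and 100% = receptor with peptide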
ERa coact inh – ERα–SRC-1 coactivator interaction inhibitors, primary screen, biochemical, TR-FRET, ERα LBD, estradiol-bound; inhibition, % at 25.6 µM; Estrogen receptor (Homo sapiens), P03372; TR-FRET ER-alpha LBD / SRC-1 peptide; hit rate 1.7% among 86,000; in the data active = inhibition above about 50%;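 also: 0% = receptor plus peptide control and 100% = peptide only without receptor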
ERb SRC1 inh – inhibitors of ERβ-SRC1 coactivator interaction, primary screen, biochemical, TR-FRET, ERβ LBD, SRC-1 peptide. TR-FRET ER-beta LBD / SRC1-Cy5 peptide binding; receptor agonist-loaded with 1 µM estradiol. inhibition, % at 25.6 µM. hit rate 1.3% among 86,000. AID 633, 2007;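 active = compounds whose percent inhibition of the receptor-coactivator binding signal exceeds about 50% in the single-dose screen, limit read from the data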;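 also: 0% = receptor plus peptide wells without compound and 100% = peptide-only wells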
SF1 activator – activators of human SF-1, primary screen, cell-based, CHO-K1, Gal4-SF-1 LBD, luciferase luminescence | activation, % at 10 µM | AID 522, 2006 | CHO-K1 Gal4-SF-1 LBD luciferase reporter; % increase over DMSO SF-1-specific signal | Steroidogenic factor 1 (Homo sapiens), Q13285 | hit rate 1.9% among 65,000;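 active = activation above the mean activation of all tested compounds plus 3 SD, cut at about 50% in these data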
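Assay system: CHO-K1 cells co-transfected with Gal4 DBD–human SF-1 LBD, 5xGal4 luciferase reporter; doses: 10 µM only; incubation: 20 h compound exposure at 37 °C after 1 h cell settling; signal: luciferase light emission; evaluation: percent activation versus DMSO; repeats: one test per compound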
Starred values were filed as active, the others as inactive; · = not tested or not shown; [ ] = another dose, or the depositor's remark. In the library only some 4.8% were active in any assay of this set; here they are far more common.

SMILES | RORA act | PTK2B oligo ant | ERa SRC1 pot | ERa coact inh | ERb SRC1 inh | SF1 activator
CC(C)(C)OCC(NC(=O)C(CC(N)=O)NC(=O)OC(C)(C)C)C(=O)OC(C)(C)C (configuration not stated) | -14 | 0.32 | 100 | -2 | -1 | -3
CCOc1cccc(C(=O)Nc2cccc(-c3nnc(-c4ccc(C)cc4)o3)c2)c1 | 16 | 0.68 | 158 | 68*[fluorescence artefact?] | 60*[fluorescence artefact?] | -11
CCc1c(C)sc(NC(=O)c2cc(-c3ccc(OC)c(OC)c3)on2)c1C#N | · | 1.8 | 60 | 2 | 23 | ·
O=C(CCS(=O)(=O)c1ccc(Cl)cc1)OCC(=O)N1CCCCC1 | -10 | 2.5 | 120 | 2 | 4 | -10
O=C(Nc1ccc2c(c1)OCO2)c1ccc[n+]([O-])c1 | · | -0.09 | 96 | -7 | -1 | ·
CCN1CC=C2C(C#N)=C(N)C(C#N)(C#N)C(c3cc(Cl)ccc3Cl)C2C1 (configuration not stated) | 2 | 0.75 | 69 | 16 | 15 | 12
CC(=O)Nc1ccc2nc(-c3ccccn3)[nH]c2c1 | 65* | -0.64 | 117 | 3 | -5 | 48
CN(C)C=Nc1ccc2nn(-c3ccccc3)nc2c1 | 48 | -0.78 | 87 | -30 | 11 | 74*
COC(=O)C1=C(C)NC(C)=C(C(=O)OC)C1C(=O)OCC(=O)N1c2ccccc2CC1C (configuration not stated) | · | -0.4 | 86 | -2 | 26 | ·
CSc1ccc(CNCCCN(C)C)cc1 | · | -0.08 | · | · | · | ·
O=C(Cc1nc(-c2ccc([N+](=O)[O-])cc2)cs1)Nc1ccccc1 | · | -0.08 | · | · | · | ·
O=C(CSc1nc2ccccc2[nH]1)N1CCCCC1 | 52* | 0.63 | 104 | -4 | -4 | 48
COc1ccc2c(c1)C1NC(=S)NC(C)(O2)C1C(=O)Nc1ccccc1C (configuration not stated) | · | -0.62 | · | · | · | ·
Cn1cc(C(=O)NC2CCCCCC2)c(=O)c2cc(S(=O)(=O)N3CCCC3)ccc21 | 3 | · | 232*[fluorescence artefact?] | 65* | 5 | -11
COc1ccc(/C=N/NC(=O)c2ccn[nH]2)cc1COc1ccc(F)cc1 | · | -3.2* | · | · | · | ·
Cc1ccc(-c2nc(S(=O)(=O)c3ccc(F)cc3)c(SCC(=O)NCC3CCCO3)o2)cc1 (configuration not stated) | -14 | -0.34 | 107 | 67*[fluorescence artefact?] | 25 | 1
COc1cc(NC(=O)c2noc3c2CCC3)c(OC)cc1Cl | 5 | -0.63 | 25 | 88*[fluorescence artefact?] | 86*[fluorescence artefact?] | -12
Cc1c(C(=O)c2no[n+]([O-])c2C(=O)c2cnn(C)c2C)cnn1C | -19 | -0.26 | 98 | 0 | -16 | 0
CCOCC(=O)N1CCN(c2ccc([N+](=O)[O-])cc2)CC1 | · | 0.91 | · | · | · | ·
Cn1c(C(C#N)C(=O)Cc2cccc3ccccc23)nc2ccccc21 (configuration not stated) | -22 | 0.2 | 113 | 34 | 25 | -6
Cc1ccccc1-n1c(C)nnc1SCC(=O)N1CC(=O)Nc2ccccc21 | 15 | 1.2 | 101 | -2 | 23 | -2
CCOC(=O)COc1cccc2c(=O)n(CC(=O)N3CCCc4ccccc43)ccc12 | · | · | 97 | 10 | 51*[fluorescence artefact?] | ·
Fc1ccc(C(CCCn2nnc(-c3cccnc3)n2)c2ccc(F)cc2)cc1 | · | -3.7* | 79 | 1 | -8 | ·
CCOC(=O)N1CCN(C(=O)c2ccccc2CCc2ccccc2)CC1 | -6 | 0.02 | 97 | 4 | 1 | -3
Cc1ccc(S(=O)(=O)CC(C)N2CCN(C3CCCCC3)CC2)cc1 (configuration not stated) | · | 0.23 | 99 | -2 | -4 | ·
SMILES | RORA act | PTK2B oligo ant | ERa SRC1 pot | ERa coact inh | ERb SRC1 inh | SF1 activator
Cn1ncc2c1ncn1c(-c3ccccc3Cl)nnc21 | 23 | · | 107 | -12 | -20 | -2
Cc1ccccc1C(=O)Nc1ccc(Cl)cn1 | 56* | 1.6 | 114 | -10 | 3 | 19
Nc1nc(N2C(=O)C3CC=CCC3C2=O)nn1-c1ccccc1 (configuration not stated) | -24 | -0.95 | 116 | 57* | -8 | 12
CCN(c1ccccc1)c1nc2ccsc2c(=O)s1 | 29 | -1.6 | 138 | 5 | 16 | 3
Cc1ccc(-c2nn3c(-c4ccco4)nnc3c3ccccc23)cc1S(=O)(=O)NCC1CCCO1 (configuration not stated) | 3 | -1.1 | 218* | 55*[fluorescence artefact?] | 30 | -11
CCOC(=O)c1ccc(N2C(=O)c3n[nH]c(C)c3C2c2cccnc2)cc1 (configuration not stated) | 22 | -3.8* | 115 | 0 | 1 | 12
CCC(=O)Nc1cc(C(=O)OC(C(=O)c2ccc(C)c(C)c2)c2ccccc2)ccc1C (configuration not stated) | · | -1.7 | · | · | · | ·
O=C(Nc1ccc2c(c1)OCO2)c1cnn2cccnc12 | 61* | 0.44 | 92 | -11 | -7 | 70*
CC(C)C(c1nnnn1C1CCCC1)N1CCN(C(=O)c2ccco2)CC1 (configuration not stated) | -13 | -0.74 | 101 | -4 | -3 | -21
Cc1ccc2nc(-c3ccccn3)oc2c1 | -39 | 0.19 | 140 | -4 | -11 | 11
Cc1cc(C)c(C#N)c(SCC(=O)Nc2ccc3c(c2)OCO3)n1 | · | 0.08 | 100 | 27 | 10 | ·
COc1cc2cc(C(c3nnnn3C3CCCC3)N3CCc4ccccc43)c(=O)[nH]c2cc1OC (configuration not stated) | 0 | 0.34 | 216*[fluorescence artefact?] | 50* | 33 | -9
NC(=O)c1cccc2c1C(=O)N(C1CCCCC1)C2 | -3 | · | 54 | 53*[fluorescence artefact?] | 53* | 0
CCOc1cc(S(=O)(=O)NCc2ccco2)c(OCC)cc1-n1cnnn1 | -21 | 1.5 | 104 | -4 | 3 | 1
CCN1CCc2c(sc(N)c2C#N)C1 | 26 | -0.7 | 26 | 65*[fluorescence artefact?] | 77*[fluorescence artefact?] | -2
C#CCn1cnc2c(cnn2-c2ccc(C)c(C)c2)c1=O | 20 | 0.24 | · | · | · | 58*
